# Data as given in PubChem BioAssay AID651999 (Sanford-Burnham Center for Chemical Genomics, 2013).
# The whole screen tested about 360,000 compounds, of which about 1,400 (0.39%) were called active. The entries come from a sample that favours actives as a whole. Unmarked numbers belong to inactive results.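 How the source made its calls: active means pattern-corrected inhibition above about 35%, with an unprinted fluorescence ratio check between 0.5 and 1.5 (limit read from the data, passing the limit was not always enough); inactive means the rest.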
# Target: COP9 signalosome complex subunit 5 (Homo sapiens) (UniProt Q92905)
# Assay: inhibitors of CSN-mediated cullin deneddylation, primary screen, biochemical, fluorescence polarization, uHTS (AID 651999);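 further: 0% = enzyme with substrate and 100% = substrate without enzyme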
# Details: Purified CSN, SCF-Nedd8-OG deneddylation, at 12.5 µM, active compounds read high
# Outline: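 Assay system: purified human Csn5 enzyme expressed in HEK293T cells; measure: % inhibition; also added: SCFSkp2-Nedd8OG substrate at 10 nM final; technique: fluorescence polarization; times: reaction 90 min, room temperature; medium: Tris buffer pH 7.5, NaCl, DTT, Tween-20, trehalose, ovalbumin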
# COP9 signalosome complex subunit 5 (Homo sapiens), sequence (Q92905 whole entry, looked up, one chain of several): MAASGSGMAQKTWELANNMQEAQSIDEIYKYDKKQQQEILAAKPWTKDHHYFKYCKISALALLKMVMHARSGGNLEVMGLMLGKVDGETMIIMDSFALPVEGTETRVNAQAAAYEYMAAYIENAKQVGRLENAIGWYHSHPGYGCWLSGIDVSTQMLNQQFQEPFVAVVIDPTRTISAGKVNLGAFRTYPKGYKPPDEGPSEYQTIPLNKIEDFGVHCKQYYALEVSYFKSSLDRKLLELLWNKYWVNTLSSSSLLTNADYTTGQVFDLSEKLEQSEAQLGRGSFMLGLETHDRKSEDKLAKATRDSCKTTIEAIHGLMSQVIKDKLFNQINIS
row,Structure (SMILES),inhibition
1,COc1cccc(/C=N/NC(=O)c2[nH]nc3c2CCc2ccccc2-3)c1O,67% (active)
2,Cc1cccc(-c2cnc(C(O)c3ccc4ccccc4c3)[nH]2)c1 (stereo not drawn),39.3% (active)
3,CCCn1c(C)cc(-c2csc(NC(=O)CCc3nc4ccccc4c(=O)[nH]3)n2)c1C,5.04%
4,C/C(=N\N=C(N)N)c1ccc(Cl)cc1,-1.16%
5,Cc1ccc(NC(=O)CN(C)S(=O)(=O)c2cnc[nH]2)cc1C,-2.5%
6,CCOC(=O)CN(C)S(=O)(=O)c1ccc(-c2cc(C(=O)OC)sc2C(F)(F)F)cc1,1.34%
7,O=C1Nc2cc(C(=O)N3CCN(c4ccc(F)cc4)CC3)ccc2NC1CSCc1cccc(F)c1 (stereo not drawn),51.2% (active)
8,O=C(O)C(c1ccccc1)N1C(=O)/C(=C\c2ccc(-c3cccc(Cl)c3)o2)SC1=S (stereo not drawn),93.7% (active)
9,Cc1cc(Br)cn2c(Cc3ccsc3)c(-c3ccc(C#N)cc3)nc12,77.2% (active)
10,O=C(COc1ccc2c(C(F)(F)F)cc(=O)oc2c1)Nc1ccc2c(c1)OCCO2,187% (active)
11,Cc1ccc(-c2nnc(C)c(N3CC(C)OC(C)C3)n2)cc1 (stereo not drawn),4.31%
12,COc1cc(/C=N\NC(=O)c2nonc2N)c(OC)cc1Br,3.66%
13,C=CCc1ccc(OCCOc2cccc(/C=N/n3cnnc3)c2)c(OC)c1,0.99%
14,COc1ccc(S(=O)(=O)N2CCN(CC(=O)N3c4ccccc4CC3C)CC2)cc1OC (stereo not drawn),18.4%
15,CC(=O)NCCn1c(SCC(=O)Nc2ccc(C)cc2)nc2ccccc2c1=O,-2.03%
16,COc1ccc(N2CCN(C(=O)CNS(=O)(=O)c3ccc(C)c(C)c3)CC2)cc1,-4.8%
17,CCC(C)[C@@H](C(=O)N1CCNCC1)n1cc(CCCCN)nn1 (stereo partly drawn),-2.15%
18,Cc1nn(C)c(Cl)c1CN1CCC(Oc2ccc(C(=O)N3CCCC3)cc2)CC1,-0.97%
19,CC1(C)O[C@H]2CC(=O)OCC23[C@H]2CC[C@@]4(C)[C@H](c5ccoc5)OC(=O)[C@H]5O[C@]54[C@]2(C)C(=O)C[C@@H]13 (stereo partly drawn),-1.16%
20,CN1CCNC(=O)C1CC(=O)N1CC=C(c2ccc(F)cc2)CC1 (stereo not drawn),-1.53%
21,Cc1ccc(NC(=O)COc2ccc(/C=N\NC(=O)c3cccnc3)cc2)cc1C,158% (active)
22,CC(=O)c1nnn(-c2ccc(Cl)cc2C#N)c1C,0.92%
23,C/C(=N\NC(N)=S)c1cccnc1,-5.1%
24,Cc1ccc(OCCNC(=O)c2cccc(S(=O)(=O)N3CCN(Cc4ccccc4)CC3)c2)cc1,-1.93%
25,Cc1sc2ncnc(SCC(=O)NC3CCS(=O)(=O)C3)c2c1C (stereo not drawn),-1.73%

row,Structure (SMILES),inhibition
1,CCOc1c(Br)cc(/C=C2\C(=O)N(CCC#N)N=C2C)cc1OC,2.79%
2,COC(=O)c1c(-c2cccs2)csc1NC(=O)CSc1ncnc2sc(C)c(C)c12,-5.37%
3,COc1cccc(C(O)c2ncc(-c3ccc4ccccc4c3)[nH]2)c1 (stereo not drawn),-4.1%
4,COc1cc(/C=C2/C(=O)NN(c3cccc(Cl)c3)C2=O)cc(Br)c1O,44.4% (active)
5,C=CCSc1nnc(Cn2c(=O)sc3ccccc32)n1C,7.9%
6,COc1ccc(NC(=O)C2CCC(CNc3c(N4CCCCC4)c(=O)c3=O)CC2)c(OC)c1 (stereo not drawn),1.79%
7,CCN(/N=C/c1ccc(N(C)C)cc1)c1nc2ccccc2[nH]1,-1.85%
8,COc1ccc(OC)c(CNC(=O)CCc2nc(-c3cccs3)no2)c1,2.31%
9,CCCCC(c1nnnn1CS(=O)(=O)c1ccc(C)cc1)N1CCC(C(N)=O)CC1 (stereo not drawn),-2.76%
10,CC(NC(=O)C(=O)N/N=C/c1ccc(Cl)cc1)c1ccccc1 (stereo not drawn),-2.35%
11,O=C(CN1CCN(c2ncc(C(F)(F)F)cc2Cl)CC1)Nc1ccc2c(c1)OCO2,4.43%
12,Cc1c(C(=O)NCCN2C(=O)S/C(=C\c3cccs3)C2=O)cccc1[N+](=O)[O-],-3.22%
13,Cc1cc(O)c(C(=O)/C=C/c2c(F)c(F)c(F)c(F)c2F)c(=O)o1,43.9% (active)
14,O=C(NCc1ccccc1)C1=C[C@@H](c2ccc(C(F)(F)F)cc2)C[C@@H](OCc2ccc(CO)cc2)O1,4.14%
15,O=C(Nc1ccc(Br)cc1)c1cc(S(=O)(=O)Nc2ccccn2)ccc1Cl,-4.77%
16,Cn1ccnc1-c1nnn(-c2ccc(F)cc2)n1,-1.15%
17,O=C(NCCCO)/C(=C\C=C\c1ccccc1)NC(=O)c1ccccc1Cl,-3.06%
18,COc1ccc(C2OCC3(CO2)SC(=O)NC3=O)cc1OC (stereo not drawn),-7.79%
19,CCCCCCCC1(C)NC(=O)N(CC(=O)Nc2cc(C)on2)C1=O (stereo not drawn),-7.92%
20,CCOC(=O)[C@]12CCCC=C1N(CCC1=CCCCC1)C(=O)[C@H](CC(=O)N1CCN(C(=O)c3ccco3)CC1)C2,-3.01%
21,CS(=O)(=O)c1ccc2c(c1)SC1=NC(=O)/C(=C/c3ccco3)C(=N)N12,58.8% (active)
22,O=C(NCC1CCCO1)/C(=C/c1ccc(Cl)cc1)NC(=O)c1ccccc1 (stereo not drawn),-2.86%
23,C=CCC1=C/C(=C\c2c(N)n3nc(CC(=O)N4CCOCC4)sc3nc2=O)C=C(OC)C1=O,72.5% (active)
24,O=C(Nc1ccc(N2CCN(C(=O)c3cccs3)CC2)cc1)c1cccnc1Cl,-0.71%
25,CCN(CC)C(=O)CSc1nnc(-c2ccc(S(=O)(=O)NCc3ccccc3Cl)cc2)o1,-2.99%

row,Structure (SMILES),inhibition
1,C/C(CC(=O)N1CCN(C=O)CC1)=N\NC(=O)c1ccc(Br)cc1,-6.38%
2,NC(=O)c1c(NC(=O)CSc2nnc(-c3ccco3)n2N)sc2c1CCCC2,10.7%
3,O=C(CC1Oc2ccccc2NC1=O)NCCCN1CCN(Cc2ccccc2)CC1 (stereo not drawn),-8.5%
4,COc1cc(/C=C(\C#N)c2nc3ccccc3[nH]2)ccc1O,73.3% (active)
5,COc1ccccc1CNC(=O)CCCNS(=O)(=O)c1cccc2nsnc12,1.39%
6,Cn1c(=O)[nH]c2c(c(C(=O)O)nn2C)c1=O,-1.75%
7,CCCNC(=O)C1(C)CCCN(Cc2cccc(C(F)(F)F)c2)C1 (stereo not drawn),1.08%
8,COc1ccccc1N1CCN(C(=O)C(=O)N/N=C/c2ccccc2F)CC1,-1.85%
9,COc1ccc(NC(=O)CSc2nc3ccccc3c(=O)n2C)cc1,81.7% (active)
10,C=CCSc1nc2c(c(=O)[nH]1)C(C(C)C)C(C#N)=C(N)O2 (stereo not drawn),-4.61%
11,Cc1cc(NS(=O)(=O)c2ccc(NC(=O)c3cccc(OC(F)F)c3)cc2)nc(C)n1,2.76%
12,O=C1CC(c2c(F)cccc2Cl)C(n2cncn2)C(O)=C1C1NCCc2ccccc21 (stereo not drawn),-3.94%
13,CN1CCN(CCCNC(=O)c2ccc(/C=C3\Oc4ccccc4N(Cc4ccc(Cl)cc4)C3=O)cc2)CC1,119% (active)
14,Cc1cc(Br)cn2c(Cc3cccc(F)c3)c(-c3cccc(Br)c3)nc12,1.9%
15,CCSc1nc(C)c(CCOc2cccc(C)c2)c(=O)[nH]1,-18.6%
16,CSCc1ccc(C(=O)Nc2cc(C)cc(C)c2)cc1,-3.14%
17,CN(C(=O)COc1nnc(-c2cccs2)c(-c2cccs2)n1)c1ccccc1,4.69%
18,COc1ccc(-n2c(SCC(=O)Nc3sc4c(c3C#N)CCCC4)nnc2-c2ccc(O)cc2)cc1,50.2% (active)
19,COc1ccc(C)cc1NC(=O)c1cc(-c2ccccc2)nc2c1cnn2C(C)C,-2.82%
20,C=CCn1c(SCc2cccc(F)c2)nc2cc(C(=O)N3CCC(C(N)=O)CC3)ccc2c1=O,0.76%
21,CN(C)N=Nc1ccc2nc[nH]c2c1,-1.48%
22,CCC(C)NC(=O)N[C@@H](CCSC)C(=O)O (stereo partly drawn),-1.26%
23,COc1ccc(C(C(=O)NC2CCCC2)N(CCCO)C(=O)Cn2nnc(-c3ccc(C)o3)n2)cc1 (stereo not drawn),-1.83%
24,O=C(NCCc1ccccc1)C(=O)NCC1OCCN1S(=O)(=O)c1cccs1 (stereo not drawn),0%
25,O=C(N/N=C/c1ccc(Cl)cc1)c1nc2ccc([N+](=O)[O-])cc2c(=O)[nH]1,56.7% (active)

row,Structure (SMILES),inhibition
1,C[C@H](CO)N1C[C@H](C)[C@@H](CN(C)C(=O)c2cnccn2)Oc2ncc(Br)cc2C1=O,-0.87%
2,CC1(C)CC(=O)C2=C(C1)NCN(CCCN1CCOCC1)C2,-5.59%
3,Cc1cccc(C)c1NC(=O)C1CCCN1C(=O)OC(C)(C)C (stereo not drawn),1.38%
4,CC1O[C@H](OC2C(COC3OC(CO)C(O)[C@H](O)C3O)OC(OC3CC[C@]4(C)C(CC[C@@]5(C)[C@@H]4C=C[C@]46OC[C@@]7(CCC(C)(C)C[C@H]74)C(O)C[C@@]56C)C3(C)C)C(O)C2O)C(O)C(O)C1O (stereo partly drawn),-2.09%
5,CCc1nc2ccc(C(=O)N(C)CCN(C)C)cn2c1N(CC)CCOC,-0.82%
6,O=C(COc1ccc([N+](=O)[O-])cc1)Nc1ccc(N2CCCC2)cc1,45.2% (active)
7,Cc1nonc1OCCn1nnnc1N,-0.98%
8,O=C(CNC(=O)c1ccccc1F)c1ccc(Br)cc1,3.53%
9,COc1cccc2c1C(=O)c1c(O)c3c(c(O)c1C2=O)CC(O)(C(C)=NNC(=O)c1ccc(Cl)c(Cl)c1)CC3OC1CC(N)C(O)C(C)O1 (stereo not drawn),-72.5%
10,O=C(CC1SC(N2CCOCC2)=NC1=O)Nc1ccccc1F (stereo not drawn),-4.57%
11,CC1CCCN(C(=O)Cn2c(=O)oc3cc(S(=O)(=O)N4CCCCC4C)ccc32)C1 (stereo not drawn),-0.78%
12,O=C(O)c1ccccc1NC(=S)NC(NC(=O)c1ccccc1[N+](=O)[O-])C(Cl)(Cl)Cl (stereo not drawn),0.72%
13,Cc1ccc(OCC(=O)Oc2ccccc2[N+](=O)[O-])cc1,1.14%
14,Cc1cccn2c(=O)c3cc(C(=O)NC4CCCCC4)sc3nc12,38.6% (active)
15,CCC(C)N1C(=O)S/C(=C/c2ccc(Sc3nc4ccccc4[nH]3)o2)C1=O (stereo not drawn),4.54%
16,COc1ccc(C2COC(=O)C2=N)c(NC(=O)c2ccccc2)c1 (stereo not drawn),-4.82%
17,CSCCC(NS(=O)(=O)c1ccc(C)cc1)C(=O)N(C)CC(=O)Nc1ccccc1Br (stereo not drawn),1.95%
18,CCc1ccc(CNC(=O)CCc2nc(-c3cccs3)no2)cc1,90.8% (active)
19,CCOc1ccc(NC(=O)CN(C)CC(=O)NC(C)c2ccccc2)cc1OCC (stereo not drawn),2.1%
20,CCn1c(SCC(=O)Nc2ccc(Br)cc2)nc2sc3c(c2c1=O)CCN(C)C3,3.55%
21,C#CCOCCOCCOCCNc1nc(N2CCOCC2)nc(N2CCN(C(=O)[C@H](Cc3ccc(O)cc3)n3cc(CCO)nn3)CC2)n1,-2.16%
22,O=C(Cc1ccccc1)Nc1c(C(=O)N2CCCCCC2)cnn1-c1ccccc1,-1.5%
23,CC1(C2CC2)NC(=O)N(CC(=O)N2CCN(c3ccccc3F)CC2)C1=O (stereo not drawn),-0.85%
